Bioassay records (PubChem)
ADAM10 inh = inhibitors of human ADAM10 | O14672 | recombinant ADAM10, EDANS/DABCYL FRET peptide cleavage, 3 h | inhibition, % at 7 µM | 370,000 tested, 0.62% active;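 active = inhibition above a per-campaign cutoff equal to the mean of compounds falling between control-based bounds plus 3 SD, cut at about 20% in these data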
PLCb3 inh = PLC-beta3 (human) inhibition, primary screen | AID 720704 | inhibition, % at 12.2 µM | Purified PLC-beta3, fluorogenic substrate, fluorescence | 370,000 tested, 0.18% active; in the data active = inhibition above about 11%
PLCg1 inh = inhibitors of human phospholipase C gamma1. P19174. purified PLC-gamma1, fluorogenic substrate, fluorescence. inhibition, % at 12.2 µM. 370,000 tested, 0.84% active. AID 720700; in the data active = inhibition above about 9.5%
Target sequence (P19174 whole entry, looked up): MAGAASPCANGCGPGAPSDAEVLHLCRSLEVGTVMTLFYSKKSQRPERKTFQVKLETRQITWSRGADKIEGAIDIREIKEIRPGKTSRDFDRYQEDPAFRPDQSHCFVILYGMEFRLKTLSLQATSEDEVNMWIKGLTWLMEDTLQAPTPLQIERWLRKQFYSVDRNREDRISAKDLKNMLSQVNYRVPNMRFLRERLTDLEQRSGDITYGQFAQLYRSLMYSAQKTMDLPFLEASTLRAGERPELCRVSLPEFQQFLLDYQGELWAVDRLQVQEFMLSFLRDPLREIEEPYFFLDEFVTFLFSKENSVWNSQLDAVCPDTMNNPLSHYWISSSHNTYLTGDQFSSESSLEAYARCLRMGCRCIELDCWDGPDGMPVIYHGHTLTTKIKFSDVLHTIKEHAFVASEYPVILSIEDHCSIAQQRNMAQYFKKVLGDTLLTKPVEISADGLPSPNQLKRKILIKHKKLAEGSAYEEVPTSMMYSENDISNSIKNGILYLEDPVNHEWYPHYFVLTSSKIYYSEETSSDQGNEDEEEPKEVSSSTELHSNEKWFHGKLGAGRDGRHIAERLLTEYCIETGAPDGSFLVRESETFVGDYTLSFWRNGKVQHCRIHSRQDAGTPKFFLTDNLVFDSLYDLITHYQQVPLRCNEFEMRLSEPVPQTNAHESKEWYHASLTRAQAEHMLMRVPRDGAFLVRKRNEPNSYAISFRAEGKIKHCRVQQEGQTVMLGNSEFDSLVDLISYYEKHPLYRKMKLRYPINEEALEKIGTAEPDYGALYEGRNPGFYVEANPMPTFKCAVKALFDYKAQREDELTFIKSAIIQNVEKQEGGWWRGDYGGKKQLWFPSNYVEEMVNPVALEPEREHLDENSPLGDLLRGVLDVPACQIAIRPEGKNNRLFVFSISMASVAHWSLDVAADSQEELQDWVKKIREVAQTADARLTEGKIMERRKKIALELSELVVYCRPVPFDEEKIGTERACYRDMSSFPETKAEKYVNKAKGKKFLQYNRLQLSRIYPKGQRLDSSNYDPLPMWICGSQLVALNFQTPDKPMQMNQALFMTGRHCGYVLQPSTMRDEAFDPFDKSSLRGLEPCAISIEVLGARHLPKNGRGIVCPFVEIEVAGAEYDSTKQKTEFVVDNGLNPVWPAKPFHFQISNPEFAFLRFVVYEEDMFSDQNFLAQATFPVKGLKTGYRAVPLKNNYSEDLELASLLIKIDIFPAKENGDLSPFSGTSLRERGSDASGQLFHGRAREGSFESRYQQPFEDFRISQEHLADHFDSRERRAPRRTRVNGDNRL
ADAM17 inh = inhibits human ADAM17; P78536; recombinant ADAM17, EDANS/DABCYL FRET peptide cleavage; inhibition, % at 6.95 µM; 370,000 tested, 0.83% active;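 active = inhibition above the mean of compounds lying between control limits plus 3 SD, set per campaign, cut at about 8.5% in these data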
Tb MetRS inh = blocks T. brucei methionyl-tRNA synthetase activity; purified T. brucei MetRS, ATP depletion, Kinase-Glo luminescence; inhibition, % at 11.9 µM; 360,000 tested, 0.4% active;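 active = inhibition above a per-plate cutoff of the control wells' mean inhibition plus 3 SD, cut at about 5.5% in these data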
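Dosing: 11.9 µM compound single dose, 0.9% DMSO; Assay system: purified T. brucei MetRS enzyme; Measured by: Kinase-Glo luciferase luminescence reporting remaining unconsumed ATP; Schedule: 15 min plus 2 h at 25 °C.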
ADAM10 counter = ADAM10 inhibition, counter-screen for ADAM17 exosite hits | shares compounds with ADAM17 inh | recombinant ADAM10, EDANS/DABCYL FRET peptide cleavage, 3 h | inhibition, % at 6.95 µM | 2,900 tested, 47% active | AID 743256;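 active = mean inhibition over the triplicate runs exceeds the activity threshold set in the earlier primary screen, cut at about 20% in these data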
ADAM17 confirm = confirmation of inhibitors of human ADAM17 | shares compounds with ADAM17 inh | recombinant ADAM17, EDANS/DABCYL QFRET peptide cleavage | inhibition, % at 6.95 µM | 2,900 tested, 65% active;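 active = mean inhibition across replicates above the hit cutoff set in the primary screen, cut at about 8.5% in these data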
Of the large screens only hits and unclear results are named; the others gave an inactive call (follow-up assays come after a bar, where shown). Hits are enriched below; roughly 2.3% of the tested compounds scored in any of these assays.

CC(C)(C)OC(=O)[C@H](Cc1ccccc1)NC(=O)c1nc[nH]c1C(=O)N[C@@H](Cc1ccccc1)C(=O)OC(C)(C)C	none
CC1(C(=O)NCc2ccc(C(F)(F)F)cc2)CCN1Cc1ccccc1OC(F)F (stereo unspecified)	none
CCN(CC(O)Cn1c2ccccc2c2ccccc21)S(=O)(=O)c1ccc(C)cc1 (stereo unspecified)	ADAM17 inh 11.0 | ADAM10 counter 27.6 | ADAM17 confirm 14.1
O=C(CSc1nnc(-c2ccccc2)n1-c1ccc(Cl)cc1)Nc1ccccc1-c1ccccc1	ADAM17 inh 10.7 (no result: Tb MetRS inh) | ADAM10 counter 20.5 | ADAM17 confirm 13.8
CC1CC(C)CN(C(=O)C(Cc2ccccc2)NC(=O)c2ccccc2)C1 (stereo unspecified)	none
CN(C)c1ccc(-c2csc(C(C)(O)c3ccc(F)c(F)c3)n2)cc1 (stereo unspecified)	ADAM17 inh 13 | ADAM10 counter inactive | ADAM17 confirm inactive
C/C(=N\NC(=O)COc1cccc(Br)c1)c1ccc2c(c1)OCCO2	none
Cc1ccn(CC(=O)N2CCCC(C(=O)c3cccc4ccccc34)C2)n1 (stereo unspecified)	none
Cn1cc(-c2coc3c(C(=O)NCc4cccc(Cl)c4)cccc23)cn1	none
CCOc1ccc2nc(NC(=O)C3CCN(S(=O)(=O)c4cnc[nH]4)CC3)sc2c1	ADAM17 inh 8.7 | ADAM10 counter inactive | ADAM17 confirm inactive
COc1ccc(S(=O)(=O)Nc2cccc3c2O[C@H](CN(C)C(=O)Nc2ccc(C(F)(F)F)cc2)[C@@H](C)CN([C@H](C)CO)C3=O)cc1	ADAM10 inh 21, PLCg1 inh 9.9, ADAM17 inh 16 | ADAM10 counter 21 | ADAM17 confirm 14
COCCOc1ccc(C(F)(F)F)cc1NC(=O)CN1C(=O)NC2(CCc3ccccc32)C1=O (stereo unspecified)	none
COc1ccc(OC)c(C2C(C(N)=O)=C(C)Nc3nc(-c4cccc(Cl)c4)nn32)c1 (stereo unspecified)	ADAM17 inh 9.3 | ADAM10 counter inactive | ADAM17 confirm inactive
Nc1nc(N)c(Br)c(Nc2ccc(Cl)c(Cl)c2)n1	ADAM17 inh 10.0 | ADAM10 counter inactive | ADAM17 confirm inactive
CCC(CO)Nc1cccc2c1S(=O)(=O)N(Cc1cn(Cc3ccc(Cl)cc3)nn1)Cc1ccccc1O2 (stereo unspecified)	none (no result: Tb MetRS inh)
OC(c1ccccc1)c1nc(-c2ccc(Cl)cc2)cs1 (stereo unspecified)	none
Cc1cc(NC(=O)COc2ccc(Cl)cc2Cl)n(-c2ccccc2)n1	none
S=C(NCCN1CCOCC1)Nc1ccc(Cl)cc1	none
Cc1ccc(COc2ccc(Br)cc2/C=N/O)cc1	ADAM17 inh 8.8 | ADAM10 counter 34.0 | ADAM17 confirm 16.7
CC(C)(C)c1ccc(NC(=O)COC(=O)c2ccc(NS(=O)(=O)c3ccc(F)c(F)c3)cc2)cc1	ADAM17 inh 9.6 | ADAM10 counter 42.2 | ADAM17 confirm 20.1
COC(=O)[C@H](CC(C)C)NCc1cccc(CN[C@@H](CC(C)C)C(=O)OC)c1	ADAM17 inh 8.9 | ADAM10 counter inactive | ADAM17 confirm inactive
Cc1nccn1-c1ccc(NC(=O)[C@@H](Cc2ccccc2)NC(=O)[C@H]2O[C@@H](n3ccc(=O)[nH]c3=O)[C@H](O)[C@@H]2O)cc1	none (no result: Tb MetRS inh)
O=C(CSc1nc2ccccc2[nH]1)N1CCN(c2ccc(F)cc2)CC1	none
CC(NC(=O)COC(=O)COc1cccc2c1OC(C)(C)C2)c1ccccc1 (stereo unspecified)	none
C[C@H](CO)N1C[C@H](C)[C@@H](CN(C)S(C)(=O)=O)Oc2ccc(NC(=O)Nc3ccc(C(F)(F)F)cc3)cc2C1=O	none
Cc1cc(S(=O)(=O)N2CCCC(N(C)CCc3ccccn3)C2)c(C)s1 (stereo unspecified)	none
COc1ccc(C[C@H]2CN3C(=NC[C@@H]3Cc3ccc(O)cc3)N2CCNC(=O)c2ccc(C)c(Br)c2)cc1	none
O=C(c1ccccc1F)N1CCN(S(=O)(=O)c2ccc(S(=O)(=O)N3CCCCC3)cc2)CC1	ADAM17 inh 8.8 | ADAM10 counter inactive | ADAM17 confirm inactive
Clc1ccc2[nH]cc(-c3nnnn3-c3ccccc3)c2c1	ADAM17 inh 8.9 | ADAM10 counter 29 | ADAM17 confirm 16
Cc1ccc2[nH]c3c(=O)n(CC(=O)N4CCN(C)CC4)ncc3c2c1	none
O=C(Cc1cccs1)N/N=C\c1ccc(O)cc1	none
CCCCN1C(=O)C(CC(=O)NCCCN(C)C)CC(C(=O)N2CCOCC2)=C1C (stereo unspecified)	none
O=C(NCc1ccccc1)C1=C[C@H](c2ccc3c(c2)OCO3)C[C@H](OCc2ccc(CO)cc2)O1	none
COc1ccc2nc(SCC(=O)NCc3ccc(F)cc3)[nH]c2c1	none
CC(C)NC(=O)N(C)C[C@H]1Oc2ccc(NC(=O)Nc3ccccc3)cc2C(=O)N([C@@H](C)CO)C[C@@H]1C	ADAM17 inh 10.8 | ADAM10 counter inactive | ADAM17 confirm inactive
Cc1[nH]c2ccccc2c1C(=O)COC(=O)c1c(-c2ccccc2Cl)noc1C	ADAM17 inh 9.5 | ADAM10 counter 33 | ADAM17 confirm 18
COc1ccc(NC(C)C(=O)N/N=C/c2ccccc2OCc2ccc(Br)cc2)cc1 (stereo unspecified)	ADAM17 inh 13.7 | ADAM10 counter inactive | ADAM17 confirm 20.5
CCOc1ccc(Oc2ccc(NS(=O)(=O)c3cc(C(=O)O)ccc3Cl)cc2)cc1	ADAM17 inh 14.0 | ADAM10 counter inactive | ADAM17 confirm 11.0
CC(C)C[C@@H](CN1CCC[C@H]1CN1C(=O)C(=O)NC[C@@H]1Cc1ccccc1)N1C[C@H](Cc2ccc(O)cc2)N(CC2CCCCC2)C(=O)C1=O	ADAM17 inh 10.1 | ADAM10 counter 20.0 | ADAM17 confirm 11.2
COCCOc1ccc(C(F)(F)F)cc1NC(=O)CN1C(=O)NC2(CCCc3ccccc32)C1=O (stereo unspecified)	ADAM17 inh 9.7 | ADAM10 counter inactive | ADAM17 confirm 10
Oc1ccc(C[C@@H]2CNCCN2CCC23CC4CC(CC(C4)C2)C3)cc1	none
